The campaign covered roughly 330,000 compounds. About 1,100 (0.33%) were called active.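 Rule for the calls: active = versus positive control, 20 µM dose yields 30% or more activation; inactive = the rest.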 Only a selection was taken, and actives are over-represented in it overall.
test: activators of adaptive XBP1 UPR arm, primary screen, cell-based, CHO-XBP1 luciferase reporter, luminescence, uHTS (AID 463104); conditions: IRE1-XBP1 UPR activation, at 20 µM, active compounds read high, percent of tunicamycin response, DMSO as zero;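 note: 100% = tunicamycin at 10 µg/mL and 0% = DMSO only wells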
Procedure, shortened: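 Test system: CHO-XBP1 luciferase reporter cells | Buffer or medium: Serum-containing F12 medium, 10% FBS | Schedule: 6 h compound exposure at 37 °C, 5% CO2 | Detection: Steady-Glo luciferase glow luminescence, 10 min after reagent addition | Read-out basis: Activation, % of tunicamycin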

activation, active:
C=CCNc1nc(N)c([N+](=O)[O-])c(NC2CCCCC2)n1 32%
Cc1nc2cc(NC(=O)CSc3nc4c(C)cccc4cc3C#N)ccc2s1 30.2%
Oc1ccc(Br)cc1/C=N/Nc1ccccn1 88.3%
CCc1nc(C)cn1S(=O)(=O)c1cc([N+](=O)[O-])ccc1Cl 45.1%

activation, inactive:
COc1ccccc1N(CC(=O)N/N=C(\C)c1ccccc1O)S(=O)(=O)c1ccc(C)cc1 -4.87%
CCCCCCCCCCOC(=O)Cn1c(COc2cccc(OC)c2)[n+](C)c2ccccc21 20.9%
CC(=O)NC(CC(=O)Nc1cccc(S(=O)(=O)N2CCCC2)c1)c1ccccc1 (stereo not given) -4.34%
CC(C)c1nccn1S(=O)(=O)c1cc([N+](=O)[O-])ccc1Cl 0.9%
CCc1nc(C)cn1S(=O)(=O)c1cc(OC)c(C)cc1C -2.38%
Cc1ccc(/C=C/C(=O)OCC(=O)Nc2cccnc2Cl)cc1 -1.42%
COc1ccc(OC)c(S(=O)(=O)N2CCCC(C(=O)N3CCC(C(N)=O)CC3)C2)c1 (stereo not given) 0.16%
Cc1ccc2nnn(Cc3cccc(C(C)(C)C)c3O)c2c1 -2.21%
O=C1CSC2=NCN(c3ccccc3)CN12 1.38%
CSc1nc2c(c(=O)[nH]1)C(c1cccc(Cl)c1Cl)CC(=O)N2 (stereo not given) -1.96%
CC(C)Oc1ccc(S(=O)(=O)N2CCOCC2)cc1NC(=O)C1CSC2(C)CCC(=O)N12 (stereo not given) -2.58%
Cc1cc(N2CCOCC2)nc2ccc(NC(=S)N3CCN(Cc4ccccc4)CC3)cc12 -2.17%
N#C/C(=C\c1ccc(O)c(O)c1)C(=O)NCc1ccccc1 21.5%
NC(=O)Nc1ccc(C(=O)OCC(=O)NC2CCCc3ccccc32)cc1 (stereo not given) -2.79%
c1ccc(-n2nnnc2NC2CCCCCC2)cc1 -3.04%
CCN(CC(=O)NCC(=O)Nc1cccc(C)c1C)Cc1ccccc1 -5.66%
C=CCNC(=O)c1ccccc1NC(=O)c1ccc(Cl)c(S(=O)(=O)Nc2cccc(C)c2C)c1 0.62%
Cc1ccc(NC(=O)COc2ccc(/C=C3/NC(=O)NC3=O)cc2)cc1 -3.85%
COc1ccc(C(=O)OCC(=O)N2CC(=O)Nc3ccccc32)cc1Br 0.2%
CCOC(=O)N1CCN(CC(=O)n2c(C)c(C)c3ccccc32)CC1 1.59%
O=C(O)CCC(=O)NCc1ccc(C(=O)O)cc1 -0.32%
